# Results: PubChem BioAssay
# Activity calls are given as the source filed them.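 How the source made its calls, unless noted: active means viability at or below 30% in both replicate assays; inconclusive means viability at or below 30% in just one of the two assays; inactive means the rest.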
# Key:
# [1] = reduced viability of SK-BR-3 breast cancer cells – cell-based, 24 h, human, pilot screen (AID 572;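 active means viability at or below 10% of carrier control in both of two separate runs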;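 further: compound exposure lasted between 18 and 24 h rather than exactly 24 h; 100% = carrier-treated control wells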); conditions: SK-BR-3 viability, CellTiter-Glo luminescence, at 10 µM, stronger effect = lower value
# [2] = HUVEC growth inhibition – cell-based, human, primary screen (AID 575); conditions: HUVEC proliferation, CellTiter-Glo luminescence, 72 h; at 10 µM; stronger effect = lower value;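 further: 100% = median of untreated cell wells with 0.1% DMSO on each plate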
# How it was run: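 Assay system: Primary human umbilical vein endothelial cells | Quantity: 1250 cells per well | Medium: Supplemented EBM, 2% fetal bovine serum | Detection: CellTiter-Glo luminescence measuring cellular ATP | Read-out: % viability vs DMSO wells | Plate: Collagen-coated 384-well format | Times: 72 h exposure, 37 °C, 5% CO2, 30 min RT equilibration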
# [3] = H69AR cell proliferation blockers – human, duplicate replicates, primary screen (AID 580;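 active means viability at or under a set limit in both replicates, limit being median viability minus 3 SD, cut at about 48% in these data, passing the limit was not always enough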;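 further: 100% = mean luminescence of untreated wells and 0% = no signal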); conditions: H69AR lung tumor cells viability, ATP luminescence, 72 h; at 10 µM; stronger effect = lower value
# [4] = MRP1 drug-resistance reversers in H69AR cells – cell-based, doxorubicin co-treatment, pilot screen (AID 601;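 active means viability loss from added drug above about 55%, and viability with drug at most 40%, in both replicates, limit read from the data, passing the limit was not always enough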); conditions: CellTiter-Glo, 72 h, at 10 µM; for differential viability (reversal): stronger effect = higher value
# [5] = yeast transport mutant growth inhibition pilot in 384-well plates, post-Golgi transport modulator project (AID 636; in the data active means inhibition above about 31%); conditions: absorbance 615 nm, about 18 h, stronger effect = higher value
# [6] = growth suppression of yeast trafficking mutant, preliminary HTS, modulators of trafficking downstream of Golgi apparatus project, 1536-format plate, OD 615 nm (AID 637; in the data active means inhibition above about 30%); conditions: yeast transport mutant growth, absorbance 615 nm, 18 h; stronger effect = higher value
# [7] = H69AR cells + 2 uM doxorubicin, measured here: viability with 2 uM doxorubicin, stronger effect = lower value
# [8] = H69AR cells, compound alone cytotoxicity
SMILES,viability [1],viability [2],viability [3],differential viability (reversal) ([4]; H69AR cells + 2 uM doxorubicin),"viability [4, 7]","viability [4, 8]",inhibition [5],inhibition [6]
Cc1cc(C)nc(SC2=CS(=O)(=O)c3ccccc32)n1,102% (inactive),73.5% (inactive),14.8% (active),-7.5% (inactive),22.3%,14.8%,-1.2% (inactive),-1.27% (inactive)
COc1ccc(Cn2nnnc2C(c2ccccn2)N2CCN(c3cc(Cl)ccc3C)CC2)cc1 (centres undefined),101% (inactive),73.1% (inactive),77.3% (inactive),-7.71% (inactive),85%,77.3%,-2.43% (inactive),31.6% (active)
Cc1nn(Cc2ccccc2)c(C)c1NC(=O)c1cc(-c2ccco2)on1,103% (inactive),108% (inactive),102% (inactive),19.6% (inactive),82.6%,102%,-5.6% (inactive),-0.55% (inactive)
NS(=O)(=O)c1ccc(NC(=O)CSc2nnc(Cc3cccs3)n2-c2ccccc2)cc1,57% (inactive),93.6% (inactive),93.3% (inactive),4.08% (inactive),89.2%,93.3%,-7.53% (inactive),2.18% (inactive)
CCCCOc1ccccc1C1C(C(N)=O)=C(C)Nc2nnnn21 (centres undefined),110% (inactive),98.3% (inactive),93.3% (inactive),6.69% (inactive),86.6%,93.3%,-3.9% (inactive),0.82% (inactive)
CCCCc1c(O)nc(N2CCN(Cc3ccccc3)CC2)[nH]c1=O,93% (inactive),98.8% (inactive),96.1% (inactive),-1.67% (inactive),97.8%,96.1%,-7.16% (inactive),-1.82% (inactive)
COc1ccc(C2/C(=C(/O)c3ccccc3)C(=O)C(=O)N2c2ncccn2)cc1OC (centres undefined),105% (inactive),101% (inactive),108% (inactive),8.68% (inactive),99.1%,108%,-4.59% (inactive),-2.55% (inactive)
COc1ccc(-c2ccc(-c3nnn(CC(C)=O)n3)cc2)cc1,118% (inactive),105% (inactive),76.9% (inactive),3.31% (inactive),73.6%,76.9%,-4.16% (inactive),-9.02% (inactive)
O=C(NC(=O)c1ccc(Cl)cc1)Nc1cc(N2CCCCC2)ncn1,85% (inactive),93.9% (inactive),91.1% (inactive),-1.91% (inactive),93%,91.1%,-7.4% (inactive),3.87% (inactive)
COC(=O)CCC(=O)CN,111% (inactive),92.9% (inactive),88.6% (inactive),-4.23% (inactive),92.8%,88.6%,-1.3% (inactive),5.67% (inactive)
CCOC(=O)c1c(C)oc2ccc(NS(=O)(=O)c3ccc4c5c(cccc35)C(=O)N4)cc12,103% (inactive),76.9% (inactive),83.9% (inactive),0.75% (inactive),83.1%,83.9%,-7.53% (inactive),5.27% (inactive)
CCOc1nc(-c2ccccc2O)nc2ccccc12,68% (inactive),108% (inactive),100% (inactive),0.64% (inactive),99.5%,100%,1.23% (inactive),0.55% (inactive)
Cc1ccc(S(=O)(=O)N2CCN(c3nc(C)nc4sc(C)c(C)c34)CC2)cc1,95% (inactive),108% (inactive),99.5% (inactive),-2.76% (inactive),102%,99.5%,-3.73% (inactive),-0.73% (inactive)
Cc1cc(Cl)c(S(=O)(=O)Nc2ccc3c(c2)OCCO3)cc1OCC(N)=O,78% (inactive),107% (inactive),97.2% (inactive),11.7% (inactive),85.5%,97.2%,0.27% (inactive),4.84% (inactive)
COc1cccc2c(=O)cc(C)n(CC(=O)Nc3ccc(C)c(C)c3)c12,105% (inactive),84.5% (inactive),95.5% (inactive),13.4% (inactive),82.1%,95.5%,-8.4% (inactive),-2.91% (inactive)
CCN1CCN(c2nc3c(c(=O)n(C)c(=O)n3C)n2Cc2cccc3ccccc23)CC1,87% (inactive),104% (inactive),87.7% (inactive),3.33% (inactive),84.4%,87.7%,-6.58% (inactive),0.91% (inactive)
Cc1ccc(C2C(C(=O)c3sc(C)nc3C)=C(O)C(=O)N2CCN(C)C)o1 (centres undefined),93% (inactive),114% (inactive),103% (inactive),3.58% (inactive),99.1%,103%,-3.65% (inactive),0% (inactive)
COc1ccc(Nc2nc(Nc3ccc(OC)cc3)nc(-n3[nH]c(=O)c(C)c3C)n2)cc1,79% (inactive),92.8% (inactive),12.1% (active),1.18% (inactive),11%,12.1%,-4.32% (inactive),16.9% (inactive)
